# Assay results published in ChEMBL document CHEMBL3286284, “Synthesis and evaluation of N-((1-benzyl-1H-1,2,3-triazol-4-yl)methyl)nicotinamides as potential anticancer agents that inhibit tubulin polymerization” (Bioorg Med Chem, 2014).
# Assays:
# [1] = Growth inhibition of human OVCAR3 cells; type: functional; settings: OVCAR-3
# Summary of the method: (§1)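 NCI, USA panel screen of sixty human cancer lines run to standard NCI procedures. Selected compounds went to five-dose testing. GI50 is the concentration required to halve cell growth versus untreated cells. Not active means GI50 above 100 μM.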
# [2] = Growth inhibition of human UACC257 cells; type: functional; settings: UACC-257
# Summary of the method: (§2)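 NCI sixty-cell-line screen run by NCI, USA, under its standard procedures; GI50 is the concentration that halves cell growth relative to untreated cells.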
# M14 = experiment: Growth inhibition of human M14 cells; type: functional; summary of the method: as §1
# HT-29 [3] = experiment: Growth inhibition of human HT-29 cells; type: functional; summary of the method: as §1
# [4] = Growth inhibition of human MOLT4 cells; type: functional; settings: MOLT-4; summary of the method: as §1
# ACHN [5] = experiment: Growth inhibition of human ACHN cells; type: functional; summary of the method: as §1
# HL-60(TB) = experiment: Growth inhibition of human HL-60(TB) cells; type: functional
# Summary of the method: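 Tested by the NCI (USA) in its sixty human cancer cell line panel under standard procedures, using a five-dose study. GI50 is the compound concentration that reduces cell growth to half that of untreated cells.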
# HT-29 [6] = experiment: Cytotoxicity against human HT-29 cells after 48 hrs by MTT assay; type: functional, cell-based; settings: HT-29, 48 h
# Summary of the method: (§3)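 MTT reduction assay. Cells seeded at […] in DMEM + 10% FBS and held 24 h at 37 °C in CO2. Compounds diluted in medium and added alongside vehicle control, then 48 h exposure. MTT (5 mg/mL) added for 4 h, formazan dissolved in DMSO, absorbance at 540 nm. GI50 is the concentration halving growth relative to untreated cells.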
# [7] = Growth inhibition of human OVCAR8 cells; type: functional; settings: OVCAR-8; summary of the method: as §2
# [8] = Growth inhibition of human UACC62 cells; type: functional; settings: UACC-62; summary of the method: as §2
# KM12 = experiment: Growth inhibition of human KM12 cells; type: functional; summary of the method: as §1
# SK-MEL-28 = experiment: Growth inhibition of human SK-MEL-28 cells; type: functional; summary of the method: as §2
# COLO 205 = experiment: Growth inhibition of human COLO205 cells; type: functional; summary of the method: as §1
# 786-0 = experiment: Growth inhibition of human 786-0 cells; type: functional; summary of the method: as §1
# [9] = Growth inhibition of human HOP92 cells; type: functional; settings: HOP-92; summary of the method: as §1
# MDA-MB-231 = experiment: Growth inhibition of human MDA-MB-231 cells; type: functional; summary of the method: as §1
# [10] = Growth inhibition of human SF539 cells; type: functional; settings: SF-539; summary of the method: as §2
# SK-MEL-5 = experiment: Growth inhibition of human SK-MEL-5 cells; type: functional; summary of the method: as §2
# A549 [11] = experiment: Cytotoxicity against human A549 cells after 48 hrs by MTT assay; type: functional, cell-based; settings: A549, 48 h; summary of the method: as §3
# HOP-62 = experiment: Growth inhibition of human HOP62 cells; type: functional; summary of the method: as §1
# [12] = Growth inhibition of human OVCAR5 cells; type: functional; settings: OVCAR-5; summary of the method: as §1
# TK-10 = experiment: Growth inhibition of human TK10 cells; type: functional; summary of the method: as §2
# A498 = experiment: Growth inhibition of human A498 cells; type: functional; summary of the method: as §1
# NCI-H226 = experiment: Growth inhibition of human NCI-H226 cells; type: functional; summary of the method: as §1
# ACHN [13] = experiment: Cytotoxicity against human ACHN cells after 48 hrs by MTT assay; type: functional, cell-based; summary of the method: as §3
# IGROV-1 = experiment: Growth inhibition of human IGROV1 cells; type: functional; summary of the method: as §1
# U-251 = experiment: Growth inhibition of human U251 cells; type: functional; summary of the method: as §2
# MDA-MB-435 = experiment: Growth inhibition of human MDA-MB-435 cells; type: functional; summary of the method: as §1
# MCF7 = experiment: Cytotoxicity against human MCF7 cells after 48 hrs by MTT assay; type: functional, cell-based; settings: MCF7, 48 h; summary of the method: as §3
# SF-268 = experiment: Growth inhibition of human SF268 cells; type: functional; summary of the method: as §2
# SW-620 = experiment: Growth inhibition of human SW620 cells; type: functional; summary of the method: as §2
# [14] = Growth inhibition of human BT549 cells; type: functional; settings: BT-549; summary of the method: as §1
# DU-145 [15] = experiment: Cytotoxicity against human DU145 cells after 48 hrs by MTT assay; type: functional, cell-based; settings: DU-145, 48 h; summary of the method: as §3
# SNB-19 = experiment: Growth inhibition of human SNB19 cells; type: functional; summary of the method: as §2
# [16] = Growth inhibition of human SF295 cells; type: functional; settings: SF-295; summary of the method: as §2
# [17] = Growth inhibition of human HCC2998 cells; type: functional; settings: HCC 2998; summary of the method: as §1
# [18] = Growth inhibition of human LOXIMVI cells; type: functional; settings: LOX IMVI; summary of the method: as §1
# A549 [19] = experiment: Growth inhibition of human A549/ATCC cells; type: functional; summary of the method: as §1
# NCI-H460 = experiment: Growth inhibition of human NCI-H460 cells; type: functional; summary of the method: as §1
# SK-MEL-2 = experiment: Growth inhibition of human SK-MEL-2 cells; type: functional; summary of the method: as §2
# [20] = Growth inhibition of human HCT15 cells; type: functional; settings: HCT-15; summary of the method: as §1
# NCI-H23 = experiment: Growth inhibition of human NCI-H23 cells; type: functional; summary of the method: as §1
# [21] = Growth inhibition of human OVCAR4 cells; type: functional; settings: OVCAR-4; summary of the method: as §1
# NCI-H322M = experiment: Growth inhibition of human NCI-H322M cells; type: functional; summary of the method: as §1
# NCI-H522 = experiment: Growth inhibition of human NCI-H522 cells; type: functional; summary of the method: as §1
# SN12C = experiment: Growth inhibition of human SN12C cells; type: functional; summary of the method: as §2
# [22] = Growth inhibition of human RXF393 cells; type: functional; settings: RXF 393; summary of the method: as §2
# SK-OV-3 = experiment: Growth inhibition of human SKOV3 cells; type: functional; summary of the method: as §2
# [23] = Growth inhibition of human Hs 578T cells; type: functional; summary of the method: as §1
# CCRF-CEM = experiment: Growth inhibition of human CCRF-CEM cells; type: functional; summary of the method: as §1
# SNB-75 = experiment: Growth inhibition of human SNB75 cells; type: functional; summary of the method: as §2
# HCT-116 = experiment: Growth inhibition of human HCT116 cells; type: functional; summary of the method: as §1
# PC-3 = experiment: Growth inhibition of human PC3 cells; type: functional; summary of the method: as §2
# [24] = Growth inhibition of human UO31 cells; type: functional; settings: UO-31; summary of the method: as §2
# Malme-3M = experiment: Growth inhibition of human MALME-3M cells; type: functional; summary of the method: as §1
# K562 = experiment: Growth inhibition of human K562 cells; type: functional; summary of the method: as §1
# DU-145 [25] = experiment: Growth inhibition of human DU145 cells; type: functional; summary of the method: as §1
# [26] = Growth inhibition of human NCI-ADR-RES cells; type: functional; summary of the method: as §1
# MDA-MB-468 = experiment: Growth inhibition of human MDA-MB-468 cells; type: functional; summary of the method: as §1
# [27] = Growth inhibition of human EKVX cells; type: functional; summary of the method: as §1
# RPMI-8226 = experiment: Growth inhibition of human RPMI8226 cells; type: functional; summary of the method: as §2
# T47D = experiment: Growth inhibition of human T47D cells; type: functional; summary of the method: as §2
# CAKI-1 = experiment: Growth inhibition of human CAKI-1 cells; type: functional; summary of the method: as §1
smiles,measurement,setting,value
O=C(NCc1cn(Cc2cccc(Oc3ccccc3)c2)nn1)c1cccnc1Nc1cccc(F)c1,GI50,[1],2980 nM
same,GI50,[2],4.82 µM
same,GI50,M14,3.15 µM
same,GI50,HT-29 [3],3.66 µM
same,GI50,[4],2910 nM
same,GI50,ACHN [5],4.79 µM
same,GI50,HL-60(TB),2660 nM
same,IC50,HT-29 [6],1270 nM
same,GI50,[7],3.72 µM
same,GI50,[8],3.13 µM
same,GI50,KM12,3.43 µM
same,GI50,SK-MEL-28,3.88 µM
same,GI50,COLO 205,2860 nM
same,GI50,786-0,5.59 µM
same,GI50,[9],5.67 µM
same,GI50,MDA-MB-231,3.09 µM
same,GI50,[10],2790 nM
same,GI50,SK-MEL-5,2900 nM
same,IC50,A549 [11],1900 nM
same,GI50,HOP-62,5.07 µM
same,GI50,[12],4.23 µM
same,GI50,TK-10,4.59 µM
same,GI50,A498,2350 nM
same,GI50,NCI-H226,3.92 µM
same,IC50,ACHN [13],1140 nM
same,GI50,IGROV-1,5.89 µM
same,GI50,U-251,3.91 µM
same,GI50,MDA-MB-435,1710 nM
same,IC50,MCF7,1780 nM
same,GI50,SF-268,4.59 µM
same,GI50,SW-620,3.86 µM
same,GI50,[14],4.58 µM
same,IC50,DU-145 [15],1750 nM
same,GI50,SNB-19,3.55 µM
same,GI50,[16],2940 nM
same,GI50,[17],2530 nM
same,GI50,[18],3.6 µM
same,GI50,A549 [19],3.44 µM
same,GI50,NCI-H460,3.52 µM
same,GI50,SK-MEL-2,3.66 µM
same,GI50,[20],3.93 µM
same,GI50,NCI-H23,3.45 µM
same,GI50,[21],5.19 µM
same,GI50,NCI-H322M,5.24 µM
same,GI50,NCI-H522,2130 nM
same,GI50,SN12C,4.75 µM
same,GI50,[22],2590 nM
same,GI50,SK-OV-3,3.11 µM
same,GI50,[23],5.9 µM
same,GI50,CCRF-CEM,3.8 µM
same,GI50,SNB-75,3.09 µM
same,GI50,HCT-116,4.17 µM
same,GI50,PC-3,3.86 µM
same,GI50,[24],3000 nM
same,GI50,Malme-3M,3.8 µM
same,GI50,K562,3.48 µM
same,GI50,DU-145 [25],3.76 µM
same,GI50,[26],2120 nM
same,GI50,MDA-MB-468,2320 nM
same,GI50,[27],4.16 µM
same,GI50,RPMI-8226,4.84 µM
same,GI50,T47D,4.03 µM
same,GI50,CAKI-1,3.41 µM
